# Test results as given in ChEMBL document CHEMBL3124900, “Discovery and early clinical evaluation of BMS-605339, a potent and orally efficacious tripeptidic acylsulfonamide NS3 protease inhibitor for the treatment of hepatitis C virus infection” (J Med Chem, 2014).
# Tests used:
# Hepatitis C virus = assay: Antiviral activity against Hepatitis C virus genotype 1b Con1 after 4 days by cell-based replicon assay; format: functional, organism-based, Hepacivirus hominis; conditions: isolate Con1, 96 h
# Liver = assay: Drug uptake in intraduodenally dosed Sprague-Dawley rat liver measured per gm of tissue over 4 hrs by LC/MS/MS analysis; format: ADME, organism-based; conditions: in vivo, other
# Procedure, shortened: (§1)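 Abbreviated rat screen: surgically prepared rats were dosed intraduodenally. Plasma was sampled over 4 h, and liver was collected at the 4 h end point. Plasma was precipitated with two volumes of ACN plus internal standard. Liver was weighed and homogenized in 2 volumes of 20% Hanks buffered salt solution/80% ACN. Both were quantified by LC/MS/MS.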
# [1] = Inhibition of Hepatitis C virus genotype 1a H77 recombinant NS3/4A protease expressed in Escherichia coli BL21 (DE3) cell using Ac-Asp-Glu-Asp(EDANS)-Glu-Glu-Abu[C(O)-O]-Ala-Ser-Lys(DABCYL)-NH2 as substrate by FRET assay; design: species or system Hepatitis C virus (isolate H77)
# [2] = Cytotoxicity against human HuH7 cells; format: cell-based; conditions: Huh-7 cells
# [3] = Whole body plasma clearance in Sprague-Dawley rat at 5 mg/kg, iv by LC/MS/MS analysis; format: ADME, organism-based; design: dose 5 mg/kg, route intravenous
# [4] = AUC in Sprague-Dawley rat at 15 mg/kg, po administered via gavage by LC/MS/MS analysis; format: ADME, organism-based; design: dose 15 mg/kg, route oral; conditions: plasma
# [5] = Apparent terminal half life in Sprague-Dawley rat at 5 mg/kg, iv by LC/MS/MS analysis; format: ADME, organism-based; design: dose 5 mg/kg, route intravenous; conditions: in vivo, read-out: betat1/2(app) (converted)
# [6] = (§2) AUC in intraduodenally dosed Sprague-Dawley rat plasma measured over 4 hrs by LC/MS/MS analysis; format: ADME, organism-based; design: time < 4 hr, route intraduodenal; conditions: Sprague-Dawley, plasma; procedure, shortened: as §1
# [7] = Oral bioavailability in Sprague-Dawley rat at 15 mg/kg administered via gavage by LC/MS/MS analysis; format: ADME, organism-based; conditions: in vivo
# [8] = Drug uptake in Sprague-Dawley rat liver at 15 mg/kg, po administered via gavage measured after 24 hrs by LC/MS/MS analysis; format: ADME, organism-based; design: dose 15 mg/kg, route oral; conditions: read-out: Drug uptake
# Procedure, shortened: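 Rats were dosed orally at 15 mg/kg, and liver and plasma were collected 24 h post-dose. Plasma was treated with two volumes of ACN containing internal standard. Tissue was homogenized in 2 volumes of 20% HBSS/80% ACN. Analysis was by LC/MS/MS on a C18 column at 60 °C, using an ammonium formate/formic acid water–methanol gradient, SRM detection and a 5 nM LLQ.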
# [9] = Drug uptake in iv dosed Sprague-Dawley rat liver measured after 24 hrs by LC/MS/MS analysis; format: ADME, organism-based; conditions: read-out: Drug uptake
# Plasma = assay: as §2; format: ADME, organism-based; design: time < 4 hr, route intraduodenal; conditions: in vivo, other, 4 h, BLD = below limit of detection; procedure, shortened: as §1
EC50 (Hepatitis C virus) [nM],Drug uptake (Liver) [ng],IC50 [1] [nM],clearance [3] [mL/min/kg],AUC [4] [µM·h],half-life [5] [h],AUC at 4 h [6] [µM·h],bioavailability [7] [%],concentration at 24 h [8] [µM],concentration at 24 h [9] [µM],Drug uptake (Liver; BLD = below limit of detection),AUC (Plasma),Structure (SMILES),CC50 [2] [nM]
60,28094,7,19,2.67,2.2,0.75,–,–,–,–,–,C=C[C@@H]1C[C@]1(NC(=O)[C@@H]1C[C@@H](Oc2nccc3ccccc23)CN1C(=O)[C@@H](NC(=O)OC(C)(C)C)C(C)(C)C)C(=O)NS(=O)(=O)C1CC1,> 100000
70,–,9,49,0.13,0.67,–,3,–,–,–,–,C=C[C@@H]1C[C@]1(NC(=O)[C@@H]1C[C@@H](Oc2nccc3cc(OC)ccc23)CN1C(=O)[C@@H](NC(=O)O[C@H]1CCOC1)C(C)(C)C)C(=O)NS(=O)(=O)C1CC1,> 100000
2,–,1,27,0.194,3.1,–,2,–,–,–,–,C=C[C@@H]1C[C@]1(NC(=O)[C@@H]1C[C@@H](Oc2ncc(OC)c3cc(OC)ccc23)CN1C(=O)[C@@H](NC(=O)OC(C)(C)C)C(C)(C)C)C(=O)NS(=O)(=O)C1CC1,45000
19,232200,2,182,0.37,9.8,0.28,–,4.2,8,–,–,C=C[C@@H]1C[C@]1(NC(=O)[C@@H]1C[C@@H](Oc2ncc(OC)c3ccccc23)CN1C(=O)[C@@H](NC(=O)OC(C)(C)C)C(C)(C)C)C(=O)NS(=O)(=O)C1CC1,76000
33,–,2,7.8,10.5,2.9,–,28,–,–,–,–,C=C[C@@H]1C[C@]1(NC(=O)[C@@H]1C[C@@H](Oc2nccc3cc(OC)ccc23)CN1C(=O)[C@@H](NC(=O)OC(C)(C)C)C(C)C)C(=O)NS(=O)(=O)C1CC1,> 100000
2000,–,247,–,–,–,–,–,–,–,BLD,BLD,C=C[C@@H]1C[C@]1(NC(=O)[C@@H]1C[C@@H](Oc2nccc3cc(OC)ccc23)CN1C(=O)[C@@H](NC(=O)OC(C)(C)C)C(C)(C)C)C(=O)O,> 100000
